From ChEMBL document CHEMBL1221302, “Discovery of imidazo[1,2-b]pyridazine derivatives as IKKbeta inhibitors. Part 1: Hit-to-lead study and structure-activity relationship” (Bioorg Med Chem Lett, 2010)

How the values were obtained:
[1] = system: THP-1; test: Antiinflammatory activity in human THP1 cells assessed as inhibition of LPS-induced TNFalpha production after 4 hrs by ELISA; type: functional, cell-based; details: THP-1, 4 h
Procedure, shortened: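 THP-1 cells primed 3–4 days with 100 nM calcitriol in RPMI-1640 containing 10% FBS, then cultured overnight without calcitriol. Resuspended in RPMI-1640 with 25 mM HEPES at 1.5×10^5 cells/mL. Compound and E. coli O111:B4 LPS added together, 4 h at 37 °C in 5% CO2. TNFα measured in the centrifuged supernatant by ELISA.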

[2] = target: Mitogen-activated protein kinase 10 (Homo sapiens, UniProt P53779); test: Inhibition of recombinant JNK3 after 15 mins
Procedure, shortened: (§1)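 Each recombinant kinase was assayed with ATP at its own Km.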

[3] = target: Glycogen synthase kinase-3 beta (Homo sapiens, UniProt P49841); test: Inhibition of recombinant GSK3-beta after 15 mins; procedure, shortened: as §1
[4] = target: T1, Inhibitor of nuclear factor kappa-B kinase subunit beta (Homo sapiens, UniProt O14920); test: Inhibition of purified His-tagged IKK-beta after 15 mins
T1 sequence (O14920 whole entry): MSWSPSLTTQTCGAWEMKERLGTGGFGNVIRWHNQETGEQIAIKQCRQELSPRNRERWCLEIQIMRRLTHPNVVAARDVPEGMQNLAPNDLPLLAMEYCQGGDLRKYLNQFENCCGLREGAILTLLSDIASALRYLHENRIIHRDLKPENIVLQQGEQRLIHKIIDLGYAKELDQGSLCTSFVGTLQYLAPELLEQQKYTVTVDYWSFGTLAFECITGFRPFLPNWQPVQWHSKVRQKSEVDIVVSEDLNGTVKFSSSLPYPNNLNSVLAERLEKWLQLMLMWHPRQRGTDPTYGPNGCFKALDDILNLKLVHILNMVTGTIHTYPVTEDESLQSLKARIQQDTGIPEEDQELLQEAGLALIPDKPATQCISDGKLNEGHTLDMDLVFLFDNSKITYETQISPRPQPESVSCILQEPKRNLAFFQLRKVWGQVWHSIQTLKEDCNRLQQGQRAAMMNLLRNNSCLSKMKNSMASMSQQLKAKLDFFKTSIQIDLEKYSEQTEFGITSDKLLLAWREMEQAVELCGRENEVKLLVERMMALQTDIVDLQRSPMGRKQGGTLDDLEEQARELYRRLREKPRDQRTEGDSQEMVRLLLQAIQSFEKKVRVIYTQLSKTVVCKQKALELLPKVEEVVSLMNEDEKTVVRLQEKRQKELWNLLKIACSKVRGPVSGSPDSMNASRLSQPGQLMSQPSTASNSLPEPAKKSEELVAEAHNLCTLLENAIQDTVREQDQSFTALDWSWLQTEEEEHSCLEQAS

[5] = target: Cyclin-dependent kinase 2 (Homo sapiens, UniProt P24941); test: Inhibition of recombinant CDK2 after 15 mins
[6] = target: Mitogen-activated protein kinase 14 (Homo sapiens, UniProt Q16539); test: Inhibition of recombinant p38alpha after 15 mins; procedure, shortened: as §1
[7] = target: T2, Inhibitor of nuclear factor kappa-B kinase subunit alpha (Homo sapiens, UniProt O15111); test: Inhibition of recombinant IKKalpha after 15 mins
T2 sequence (O15111 whole entry): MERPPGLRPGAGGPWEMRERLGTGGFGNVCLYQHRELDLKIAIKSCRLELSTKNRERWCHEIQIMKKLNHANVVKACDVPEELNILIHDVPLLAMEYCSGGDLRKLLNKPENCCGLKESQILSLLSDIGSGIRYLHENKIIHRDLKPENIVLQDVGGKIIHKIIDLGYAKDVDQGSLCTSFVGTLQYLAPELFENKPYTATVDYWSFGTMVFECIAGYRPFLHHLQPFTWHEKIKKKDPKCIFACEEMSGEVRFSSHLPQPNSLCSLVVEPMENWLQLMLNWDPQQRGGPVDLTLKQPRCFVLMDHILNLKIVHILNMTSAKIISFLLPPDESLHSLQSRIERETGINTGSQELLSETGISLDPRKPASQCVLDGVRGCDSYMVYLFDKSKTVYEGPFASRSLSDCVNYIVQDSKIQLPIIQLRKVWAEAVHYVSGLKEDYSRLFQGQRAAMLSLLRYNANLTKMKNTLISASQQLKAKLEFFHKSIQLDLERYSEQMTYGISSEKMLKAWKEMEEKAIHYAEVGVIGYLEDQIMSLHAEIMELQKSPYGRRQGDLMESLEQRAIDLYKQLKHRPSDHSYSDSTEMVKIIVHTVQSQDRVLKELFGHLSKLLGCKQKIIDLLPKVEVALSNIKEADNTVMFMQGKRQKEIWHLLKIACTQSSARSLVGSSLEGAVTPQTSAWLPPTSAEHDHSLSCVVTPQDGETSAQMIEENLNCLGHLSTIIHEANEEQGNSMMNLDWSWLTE

[8] = Apparent permeability of the compound at pH 7.4 by PAMPA method; type: ADME

Chain of Glycogen synthase kinase-3 beta (P49841 whole entry): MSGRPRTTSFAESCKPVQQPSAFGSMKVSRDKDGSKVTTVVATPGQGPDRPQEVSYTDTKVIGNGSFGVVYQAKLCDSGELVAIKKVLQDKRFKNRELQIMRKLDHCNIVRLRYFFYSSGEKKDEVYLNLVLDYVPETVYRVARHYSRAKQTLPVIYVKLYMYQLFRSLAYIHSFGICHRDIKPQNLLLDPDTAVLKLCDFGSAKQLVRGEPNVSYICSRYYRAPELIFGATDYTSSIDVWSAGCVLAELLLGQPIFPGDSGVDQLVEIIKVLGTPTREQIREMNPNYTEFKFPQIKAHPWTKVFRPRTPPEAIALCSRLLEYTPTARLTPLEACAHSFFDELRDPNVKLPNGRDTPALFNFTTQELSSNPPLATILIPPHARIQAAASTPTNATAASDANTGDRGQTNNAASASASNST
Chain of Mitogen-activated protein kinase 14 (Q16539 whole entry): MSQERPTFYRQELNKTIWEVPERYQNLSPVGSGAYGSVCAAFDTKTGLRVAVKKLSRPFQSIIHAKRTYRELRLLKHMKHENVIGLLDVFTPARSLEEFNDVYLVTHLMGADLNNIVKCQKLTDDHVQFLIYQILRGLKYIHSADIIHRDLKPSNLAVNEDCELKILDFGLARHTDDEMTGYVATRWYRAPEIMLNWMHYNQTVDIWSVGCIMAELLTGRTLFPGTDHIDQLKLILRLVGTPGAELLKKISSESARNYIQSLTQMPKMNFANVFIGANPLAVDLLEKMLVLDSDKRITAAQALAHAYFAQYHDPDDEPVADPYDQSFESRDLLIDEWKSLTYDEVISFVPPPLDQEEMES
Chain of Mitogen-activated protein kinase 10 (P53779 whole entry): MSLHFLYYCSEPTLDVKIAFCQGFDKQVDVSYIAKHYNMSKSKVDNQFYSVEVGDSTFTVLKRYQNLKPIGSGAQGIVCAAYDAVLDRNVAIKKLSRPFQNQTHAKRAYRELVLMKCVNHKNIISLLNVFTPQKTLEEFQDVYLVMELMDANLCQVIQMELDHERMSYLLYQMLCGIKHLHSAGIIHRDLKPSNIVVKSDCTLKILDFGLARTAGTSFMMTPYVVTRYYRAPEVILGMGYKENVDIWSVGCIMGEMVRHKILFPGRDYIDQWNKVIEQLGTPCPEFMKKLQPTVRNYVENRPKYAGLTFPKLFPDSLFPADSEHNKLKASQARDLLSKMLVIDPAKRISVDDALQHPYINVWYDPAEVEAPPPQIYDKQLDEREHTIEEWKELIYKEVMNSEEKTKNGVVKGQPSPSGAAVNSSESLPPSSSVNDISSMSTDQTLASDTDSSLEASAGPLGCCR

Row | SMILES | IC50 [1] [µM] | IC50 [4] [µM] | also measured
1 | CN(C)CCCNC(=O)c1ccc(-c2cnc3ccc(NCc4ccc(Cl)c(Cl)c4)nn23)cc1 | > 30 |  | 
2 | CCN1CCC[C@H]1CNC(=O)c1ccc(-c2cnc3ccc(NCC4CC4)nn23)cc1 | 0.49 |  | 
3 | O=C(NCCN1CCCC1)c1ccc(-c2cnc3ccc(NCc4ccc(Cl)c(Cl)c4)nn23)cc1 | > 30 | 0.59 | IC50 [2]: 90 µM; IC50 [3]: > 100 µM; IC50 [5]: > 100 µM; IC50 [6]: > 100 µM; IC50 [7]: 4.6 µM
4 | O=C(NCCN1CCCCC1)c1ccc(-c2cnc3ccc(NCc4ccc(Cl)c(Cl)c4)nn23)cc1 | > 30 |  | 
5 | O=C(NCCN1CCOCC1)c1ccc(-c2cnc3ccc(NCc4ccc(Cl)c(Cl)c4)nn23)cc1 |  | > 30 | 
6 | NCCCNC(=O)c1ccc(-c2cnc3ccc(NCc4ccc(Cl)c(Cl)c4)nn23)cc1 | 4.7 |  | 
7 | CC(C)(N)CNC(=O)c1ccc(-c2cnc3ccc(NCc4ccc(Cl)c(Cl)c4)nn23)cc1 | 6.5 |  | 
8 | O=C(NCCNc1ccccc1)c1ccc(-c2cnc3ccc(NCc4ccc(Cl)c(Cl)c4)nn23)cc1 | > 30 |  | 
9 | O=C(NC[C@@H]1CCCN1)c1ccc(-c2cnc3ccc(NCc4ccc(Cl)c(Cl)c4)nn23)cc1 | 4 | 0.32 | IC50 [2]: > 100 µM; IC50 [3]: > 100 µM; IC50 [5]: 95 µM; IC50 [6]: > 100 µM; IC50 [7]: 2.2 µM; Papp [8]: < 20 nm/s
10 | O=C(NC[C@@H]1CCNC1)c1ccc(-c2cnc3ccc(NCc4ccc(Cl)c(Cl)c4)nn23)cc1 | 17 | 10 | 
11 | O=C(NCC1CCNCC1)c1ccc(-c2cnc3ccc(NCc4ccc(Cl)c(Cl)c4)nn23)cc1 | > 30 |  | 
12 | O=C(NC1CCNC1)c1ccc(-c2cnc3ccc(NCc4ccc(Cl)c(Cl)c4)nn23)cc1 (stereo not drawn) | 6.5 |  | 
13 | O=C(NC1CCNCC1)c1ccc(-c2cnc3ccc(NCc4ccc(Cl)c(Cl)c4)nn23)cc1 | 4.4 |  | 
14 | O=C(NCc1ccccn1)c1ccc(-c2cnc3ccc(NCc4ccc(Cl)c(Cl)c4)nn23)cc1 | > 30 |  | 
15 | CN(C)CCN(C)C(=O)c1ccc(-c2cnc3ccc(NCc4ccc(Cl)c(Cl)c4)nn23)cc1 | 15 |  | 
16 | NC1CN(C(=O)c2ccc(-c3cnc4ccc(NCc5ccc(Cl)c(Cl)c5)nn34)cc2)C1 | > 30 |  | 
17 | O=C(c1ccc(-c2cnc3ccc(NCc4ccc(Cl)c(Cl)c4)nn23)cc1)N1CCC(N2CCCC2)CC1 | > 30 | 1.4 | 
18 | CN1CCN(C(=O)c2ccc(-c3cnc4ccc(NCc5ccc(Cl)c(Cl)c5)nn34)cc2)CC1 | 12 |  | 
19 | CCNC(=O)c1ccc(-c2cnc3ccc(NCc4ccc(Cl)c(Cl)c4)nn23)cc1 | 27 | 27 | 
20 | NC(=O)c1ccc(-c2cnc3ccc(NCc4ccc(Cl)c(Cl)c4)nn23)cc1 | 1.7 |  | 
21 | CNc1ccc2ncc(-c3ccc(C(=O)NC[C@@H]4CCCN4)cc3)n2n1 | 29 |  | 
22 | CC(C)Nc1ccc2ncc(-c3ccc(C(=O)NC[C@@H]4CCCN4)cc3)n2n1 | 1.7 | 0.27 | 
23 | O=C(NC[C@@H]1CCCN1)c1ccc(-c2cnc3ccc(NC4CC4)nn23)cc1 | 3.2 |  | 
24 | O=C(NC[C@@H]1CCCN1)c1ccc(-c2cnc3ccc(NCC4CC4)nn23)cc1 | 0.69 | 0.055 | IC50 [2]: > 100 µM; IC50 [3]: > 100 µM; IC50 [5]: > 100 µM; IC50 [6]: > 100 µM; IC50 [7]: 40 µM; Papp [8]: < 20 nm/s

Row | SMILES | IC50 [1] [µM] | IC50 [4] [µM] | also measured
25 | O=C(NC[C@@H]1CCCN1)c1ccc(-c2cnc3ccc(NCc4ccccc4)nn23)cc1 | 3.7 |  | 
26 | O=C(NC[C@@H]1CCCN1)c1ccc(-c2cnc3ccc(NCc4cccc(Cl)c4)nn23)cc1 | 2.7 | 0.19 | IC50 [2]: 78 µM; IC50 [3]: > 100 µM; IC50 [5]: > 100 µM; IC50 [6]: > 100 µM; IC50 [7]: > 4 µM; Papp [8]: < 20 nm/s
27 | O=C(NC[C@@H]1CCCN1)c1ccc(-c2cnc3ccc(NCCO)nn23)cc1 | > 30 |  | 
28 | O=C(NC[C@@H]1CCCN1)c1ccc(-c2cnc3ccc(NCCCO)nn23)cc1 | > 30 |  | 
29 | CC(=O)NCCNc1ccc2ncc(-c3ccc(C(=O)NC[C@@H]4CCCN4)cc3)n2n1 | > 30 |  | 
30 | O=C(NC[C@@H]1CCCN1)c1ccc(-c2cnc3ccc(NCCc4cnc[nH]4)nn23)cc1 | > 30 | 3 | 
31 | O=C(NC[C@@H]1CCCN1)c1ccc(-c2cnc3ccc(NCCCn4ccnc4)nn23)cc1 | > 30 | 0.38 | 
32 | O=C(NC[C@@H]1CCCN1)c1ccc(-c2cnc3ccc(N[C@H]4CC[C@H](O)CC4)nn23)cc1 | > 30 |  | 
33 | CN(C)c1ccc2ncc(-c3ccc(C(=O)NC[C@@H]4CCCN4)cc3)n2n1 | 20 |  | 
34 | O=C(NC[C@@H]1CCCN1)c1ccc(-c2cnc3ccc(N4CCOCC4)nn23)cc1 |  | > 30 | 
35 | O=C(NC[C@@H]1CCCN1)c1ccc(-c2cnc3ccc(N4CCC(O)CC4)nn23)cc1 |  | > 30 | 
36 | CN(C)CCNC(=O)c1ccc(-c2cnc3ccc(NCC4CC4)nn23)cc1 | 0.69 | 0.2 | IC50 [2]: > 100 µM; IC50 [3]: > 100 µM; IC50 [5]: > 100 µM; IC50 [6]: > 100 µM; IC50 [7]: > 100 µM; Papp [8]: > 500 nm/s
37 | CCN(CC)CCNC(=O)c1ccc(-c2cnc3ccc(NCC4CC4)nn23)cc1 | 1.2 |  | 
38 | CN(C)CCN(C)C(=O)c1ccc(-c2cnc3ccc(NCC4CC4)nn23)cc1 | 2.4 |  | 
39 | CC(N)CNC(=O)c1ccc(-c2cnc3ccc(NCC4CC4)nn23)cc1 (stereo not drawn) | 1.5 | 0.31 | 
40 | CC(CN(C)C)NC(=O)c1ccc(-c2cnc3ccc(NCC4CC4)nn23)cc1 (stereo not drawn) | 2.1 |  | 
41 | O=C(c1ccc(-c2cnc3ccc(NCC4CC4)nn23)cc1)N1CCC[C@H]1CN1CCCC1 |  | 5.1 | 
42 | O=C(c1ccc(-c2cnc3ccc(NCC4CC4)nn23)cc1)N1CCC[C@@H]1CN1CCCC1 | 2.1 | 0.16 | 
43 | O=C(NC[C@H]1CCCN1)c1ccc(-c2cnc3ccc(NCC4CC4)nn23)cc1 | 1.6 | 0.1 | 
44 | O=C(NC[C@@H]1CCCCN1)c1ccc(-c2cnc3ccc(NCC4CC4)nn23)cc1 | 1.5 |  | 
45 | CN1CCC[C@H]1CNC(=O)c1ccc(-c2cnc3ccc(NCC4CC4)nn23)cc1 | 1.3 | 0.11 | 
46 | NCCNC(=O)c1ccc(-c2cnc3ccc(NCc4ccc(Cl)c(Cl)c4)nn23)cc1 | 2.4 |  | 
47 | CN(C)CCNC(=O)c1ccc(-c2cnc3ccc(NCc4ccc(Cl)c(Cl)c4)nn23)cc1 | > 30 |  | IC50 [3]: > 100 µM; IC50 [5]: > 100 µM
